How the values were obtained:
Collagenase 3 = Collagenase 3 (Homo sapiens, UniProt P45452); assay: Inhibition of human MMP13 using Mca-Lys-Pro-Leu-Gly-Leu-Dap(Dnp)-Ala-Arg-NH2 as substrate pre-incubated for 4 hrs before substrate addition measured every 15 secs for 15 mins by fluorimetry
[1] = Dissociation constant, pKa of the compound; assay type: physicochemical
Interstitial collagenase = biological target: T1, Interstitial collagenase (Homo sapiens, UniProt P03956); assay: Inhibition of human MMP1 using Mca-Lys-Pro-Leu-Gly-Leu-Dap(Dnp)-Ala-Arg-NH2 as substrate pre-incubated for 4 hrs before substrate addition measured every 15 secs for 15 mins by fluorimetry
T1 sequence (P03956 whole entry): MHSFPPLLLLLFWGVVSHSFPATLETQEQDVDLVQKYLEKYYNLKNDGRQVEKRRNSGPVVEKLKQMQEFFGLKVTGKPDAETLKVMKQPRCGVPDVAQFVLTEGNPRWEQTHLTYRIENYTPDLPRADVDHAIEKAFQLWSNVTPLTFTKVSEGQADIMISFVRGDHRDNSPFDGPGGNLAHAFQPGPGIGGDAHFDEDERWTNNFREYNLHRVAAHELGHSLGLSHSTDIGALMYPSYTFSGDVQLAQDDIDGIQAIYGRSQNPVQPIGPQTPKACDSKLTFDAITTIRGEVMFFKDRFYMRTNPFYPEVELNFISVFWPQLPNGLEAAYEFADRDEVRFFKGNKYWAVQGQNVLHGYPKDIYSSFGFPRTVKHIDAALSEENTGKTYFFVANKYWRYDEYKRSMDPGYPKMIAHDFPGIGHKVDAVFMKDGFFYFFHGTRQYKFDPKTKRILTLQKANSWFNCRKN
In short: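 Pro-MMP-1 activated with APMA 2 mM for 2 h at 37 °C. Enzyme at 2.0 nM final was pre-incubated with inhibitor for 4 h at 25 °C in Tris 50 mM pH 7.5, NaCl 150 mM, CaCl₂ 10 mM, 0.05% Brij-35 and 1% DMSO. Read-out was fluorescence at ex 325/em 395 nm, in triplicate. IC50 was fitted to Vi/Vo = 1/(1+[I]/IC50) using ≥5 concentrations giving 10–90% inhibition.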

[2] = biological target: 72 kDa type IV collagenase (Homo sapiens, UniProt P08253); assay: Inhibition of human MMP2 using Mca-Lys-Pro-Leu-Gly-Leu-Dap(Dnp)-Ala-Arg-NH2 as substrate pre-incubated for 4 hrs before substrate addition measured every 15 secs for 15 mins by fluorimetry
In short: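 APMA 2 mM for 1 h at 37 °C activated the proenzyme. MMP-2 at 0.56 nM final was incubated with inhibitor for 4 h at 25 °C in pH 7.5 Tris buffer with NaCl, CaCl₂, 0.05% Brij-35 and 1% DMSO. Fluorescence was read at 325/395 nm, in triplicate. Percent inhibition was taken against the uninhibited control. IC50 came from ≥5 concentrations within 10–90% inhibition, fitted to Vi/Vo = 1/(1+[I]/IC50).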

Stromelysin-1 = Stromelysin-1 (Homo sapiens, UniProt P08254); assay: Inhibition of human MMP3 using Mca-Arg-Pro-Lys-Pro-Val-Glu-Nva-Trp-Arg-Lys(Dnp)-NH2 as substrate pre-incubated for 4 hrs before substrate addition measured every 15 secs for 15 mins by fluorimetry
In short: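 Pro-MMP-3 was activated with trypsin for 30 min at 37 °C, then quenched with soybean trypsin inhibitor. Enzyme at 5 nM final was pre-incubated with inhibitor for 4 h at 25 °C in Tris 50 mM pH 7.5, NaCl 150 mM, CaCl₂ 10 mM, 0.05% Brij-35 and 1% DMSO. Fluorescence was read at ex 325/em 395 nm, in triplicate. IC50 was fitted to Vi/Vo = 1/(1+[I]/IC50) from ≥5 concentrations giving 10–90% inhibition.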

[3] = biological target: Matrix metalloproteinase-14 (Homo sapiens, UniProt P50281); assay: Inhibition of recombinant human MMP14 catalytic domain using Mca-Lys-Pro-Leu-Gly-Leu-Dap(Dnp)-Ala-Arg-NH2 as substrate pre-incubated for 4 hrs before substrate addition measured every 15 secs for 15 mins by fluorimetry
In short: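 Catalytic domain used at 1 nM final and incubated with inhibitor for 4 h at 25 °C in Tris 50 mM pH 7.5, NaCl 150 mM, CaCl₂ 10 mM, 0.05% Brij-35 and 1% DMSO. Fluorescence was read at 325/395 nm, in triplicate. Percent inhibition was taken against the no-inhibitor control. IC50 was fitted to Vi/Vo = 1/(1+[I]/IC50) from ≥5 concentrations within 10–90% inhibition.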

Sequence of Stromelysin-1 (P08254 whole entry): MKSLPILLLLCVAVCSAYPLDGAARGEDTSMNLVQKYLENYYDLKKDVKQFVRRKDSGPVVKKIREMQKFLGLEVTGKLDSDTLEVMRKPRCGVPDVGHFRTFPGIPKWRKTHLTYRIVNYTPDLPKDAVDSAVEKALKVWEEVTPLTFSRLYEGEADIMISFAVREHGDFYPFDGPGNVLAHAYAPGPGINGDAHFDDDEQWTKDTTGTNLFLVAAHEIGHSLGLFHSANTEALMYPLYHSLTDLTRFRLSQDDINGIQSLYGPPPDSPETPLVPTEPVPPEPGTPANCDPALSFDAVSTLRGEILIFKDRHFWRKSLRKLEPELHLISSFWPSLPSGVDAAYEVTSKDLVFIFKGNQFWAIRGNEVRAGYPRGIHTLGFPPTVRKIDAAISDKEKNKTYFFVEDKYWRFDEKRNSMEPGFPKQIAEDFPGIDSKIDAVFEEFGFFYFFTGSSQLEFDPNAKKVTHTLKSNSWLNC
Sequence of 72 kDa type IV collagenase (P08253 whole entry): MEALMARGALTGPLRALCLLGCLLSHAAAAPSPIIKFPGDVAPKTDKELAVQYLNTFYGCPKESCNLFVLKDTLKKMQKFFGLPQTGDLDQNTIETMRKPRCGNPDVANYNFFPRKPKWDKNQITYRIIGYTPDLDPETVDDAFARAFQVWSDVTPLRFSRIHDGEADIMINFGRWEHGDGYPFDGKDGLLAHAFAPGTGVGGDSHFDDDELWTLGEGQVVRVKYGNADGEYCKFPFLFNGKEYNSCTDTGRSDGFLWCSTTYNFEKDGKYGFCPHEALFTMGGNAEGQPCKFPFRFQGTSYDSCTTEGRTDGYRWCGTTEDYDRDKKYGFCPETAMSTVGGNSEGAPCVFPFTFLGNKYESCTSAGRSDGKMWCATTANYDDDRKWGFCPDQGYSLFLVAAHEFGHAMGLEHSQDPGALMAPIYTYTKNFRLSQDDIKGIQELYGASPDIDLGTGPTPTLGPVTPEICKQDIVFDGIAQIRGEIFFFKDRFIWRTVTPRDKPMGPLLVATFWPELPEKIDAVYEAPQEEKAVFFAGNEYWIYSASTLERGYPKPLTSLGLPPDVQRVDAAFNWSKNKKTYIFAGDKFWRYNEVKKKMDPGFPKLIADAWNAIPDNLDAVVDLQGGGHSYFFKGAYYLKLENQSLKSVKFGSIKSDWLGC

| IC50 (Collagenase 3) | pKa [1] | IC50 (Interstitial collagenase) | IC50 [2] | IC50 (Stromelysin-1) | IC50 [3] | SMILES |
| --- | --- | --- | --- | --- | --- | --- |
|  | 3.91 | 400 µM | 67 µM | 110 µM | 51 µM | O=C(O)c1cccc(-n2cc(-c3cc4ccccc4oc3=O)[nH]c2=S)c1 |
| > 300 µM |  |  |  |  |  | CCOC(=O)c1cccc(-n2cc(-c3cc4ccccc4oc3=O)[nH]c2=S)c1 |
| 3.2 µM |  |  |  |  |  | COc1ccc2oc(=O)c(-c3cn(-c4cccc(C(=O)O)c4)c(=S)[nH]3)cc2c1 |
| 5.5 µM |  |  |  |  |  | O=C(O)c1cccc(-n2cc(-c3cc4cccc(O)c4oc3=O)[nH]c2=S)c1 |
| 4.9 µM |  |  |  |  |  | COc1cc(Cl)cc2cc(-c3cn(-c4cccc(C(=O)O)c4)c(=S)[nH]3)c(=O)oc12 |
| 4.9 µM |  |  |  |  |  | C=CCc1cc(OC)c2oc(=O)c(-c3cn(-c4cccc(C(=O)O)c4)c(=S)[nH]3)cc2c1 |

Further lines, the compound ahead of its results:

| SMILES | IC50 (Collagenase 3) | pKa [1] | IC50 (Interstitial collagenase) | IC50 [2] | IC50 (Stromelysin-1) | IC50 [3] |
| --- | --- | --- | --- | --- | --- | --- |
| O=c1oc2ccccc2cc1-c1cn(-c2ccccc2)c(S)n1 | 177 µM |  |  |  |  |  |
| O=C(O)CCCN1C(=O)S/C(=C\C=C\c2ccccc2)C1=O | 22 µM | 3.89 | 93 µM | 2.7 µM | 110 µM | 21 µM |
| O=C(O)COc1ccccc1/C=C1/NC(=S)NC1=O | 67 µM | 3.68 | 114 µM | 61 µM | 77 µM | 55 µM |
| COc1ccc(-c2ccc(/C=C3/SC(=S)N(CC(=O)O)C3=O)o2)cc1 | 120 µM | 3.62 | 860 µM | 350 µM | 850 µM | 310 µM |
| COc1ccc(-c2cs/c(=N\c3ccccc3)n2/N=C/c2ccccc2)cc1OC | 140 µM |  | 360 µM | 120 µM | 230 µM | 150 µM |
| CCOc1ccc(-c2ccc(S(=O)(=O)N[C@@H](C(=O)O)C3CCN(C(=O)OC(C)C)CC3)s2)cc1 |  | 2.55 |  |  |  |  |
